According to paper PMC12480717 (Scientific Reports, 2025):

Experiments:
Assay in all cases: MIC
Assay type in all cases: cell-based
Conditions in all cases: broth microdilution, 37 °C, 24 h
[1] = test system: A. baumannii ATCC 19606
In short: (§1)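 Strains were kept in TSB with 25% glycerol at −70 °C and grown aerobically on nutrient agar at 37 °C for 24 h. For MIC, test compound was diluted twofold (1–256 µg/mL) and ~10^6 cells/mL were added, followed by 37 °C for 24 h. MIC was read visually as 99% growth inhibition, with gentamycin as control. For MBC, non-turbid wells were plated on Mueller–Hinton agar for 24 h at 37 °C; MBC was the lowest concentration giving no colonies.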

[2] = test system: P. aeruginosa ATCC 27853
In short: as §1

[3] = test system: S. aureus ATCC 29213
In short: as §1

Gentamycin showed an MIC [1] of 4 µg/mL, an MIC [2] of 2 µg/mL and an MIC [3] of 1 µg/mL.
